Common to all, as to assay type: functional
Assay [1] deals with Cryptococcus neoformans. Briefly: Antimicrobial activity against Cryptococcus neoformans after 72 hrs by broth microdilution method. The method, boiled down:
(§1)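 Broth microdilution in 96-well plates following NCCLS methods. Compounds were dissolved in DMSO, serially diluted in growth medium, inoculated and incubated at 35°C. MIC read at 24 h for Candida albicans and at 72 h for Cryptococcus neoformans. MIC80 is the first well with about 80% less growth than the drug-free well. Values are means of three replicate tests.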
(In broth dilution the organism is exposed to a series of concentrations in liquid medium.)

For assay [2], the system named is Nannizzia gypsea. Briefly: Antimicrobial activity against Microsporum gypseum by broth microdilution method.
Assay [3] has as its system Nakaseomyces glabratus. Briefly: Antimicrobial activity against Candida glabrata by broth microdilution method.
In assay [4] the test system is Candida albicans. Briefly: Antimicrobial activity against Candida albicans Y0109 after 24 hrs by broth microdilution method. The conditions noted are these: Y0109, 24 h. The procedure, abridged: as §1
Assay [5] deals with Trichophyton rubrum. Briefly: Antimicrobial activity against Trichophyton rubrum by broth microdilution method.
Assay [6] relates to Candida albicans. Briefly: Antimicrobial activity against Candida albicans SC5314 after 24 hrs by broth microdilution method. Conditions: SC5314, 24 h. The method, boiled down:
as §1

Assay [7] deals with Candida parapsilosis. In words: Antimicrobial activity against Candida parapsilosis by broth microdilution method. The conditions noted are these: Lodderomyces parapsilosis.
The test system of assay [8] is Aspergillus fumigatus. In words: Antimicrobial activity against Aspergillus fumigatus by broth microdilution method.
Assay [9] deals with Candida albicans. In words: Ratio of itraconazole MIC80 to compound MIC80 for Candida albicans SC5314.
The test system of assay [10] is Candida albicans. In words: Ratio of voriconazole MIC80 to compound MIC80 for Candida albicans SC5314.

Converted amounts (≈) assume the structure as drawn.

Consider eleven compounds from ChEMBL document CHEMBL3098071, “Synthesis and evaluation of novel azoles as potent antifungal agents” (2014).

For the compound `OC(CN1CCN(CCCSc2nnc(-c3ccccc3Br)o2)CC1)(Cn1cncn1)c1ccc(F)cc1F` (stereo not given), the MIC80 (as a rule, the lowest concentration that inhibits either 80% of growth or 80% of the strains tested, depending on the study) in assay [1] was 0.0625 µg/mL (≈ 0.101 µM); in assay [2] it was 0.25 µg/mL (≈ 0.403 µM); in [3] it was 0.0625 µg/mL (≈ 0.101 µM); in assay [4], 0.0625 µg/mL (≈ 0.101 µM); in assay [5], 0.25 µg/mL (≈ 0.403 µM); in [6], 0.0156 µg/mL (≈ 0.0251 µM). The MIC80 in assay [7] was 0.0625 µg/mL (≈ 0.101 µM); in [8], more than 64 µg/mL.

With `O=[N+]([O-])c1ccccc1-c1nnc(SCCCN2CCN(CC(O)(Cn3cncn3)c3ccc(F)cc3F)CC2)o1` (stereo not given), the MIC80 in [1] came to 0.125 µg/mL (≈ 0.213 µM); in assay [2], 0.25 µg/mL (≈ 0.426 µM); in assay [3], 0.25 µg/mL (≈ 0.426 µM); in assay [4], 0.25 µg/mL (≈ 0.426 µM); in [5], 0.25 µg/mL (≈ 0.426 µM); in assay [6], 0.125 µg/mL (≈ 0.213 µM). Moreover, the MIC80 in [7] is 0.125 µg/mL (≈ 0.213 µM); in assay [8], more than 64 µg/mL.

For `OC(CN1CCN(CCCSc2nnc(-c3ccc(Br)cc3)o2)CC1)(Cn1cncn1)c1ccc(F)cc1F` (stereo not given), the MIC80 in [1] is 0.25 µg/mL (≈ 0.403 µM); in assay [2], 0.25 µg/mL (≈ 0.403 µM); in assay [3] it was 0.0156 µg/mL (≈ 0.0251 µM); in assay [4], 0.0625 µg/mL (≈ 0.101 µM); in assay [5], 0.25 µg/mL (≈ 0.403 µM); in [6], 0.0625 µg/mL (≈ 0.101 µM). In addition, the MIC80 in assay [7] is 0.0625 µg/mL (≈ 0.101 µM); in assay [8], more than 64 µg/mL.

Turning to `OC(CN1CCNCC1)(Cn1cncn1)c1ccc(F)cc1F` (stereo not given), the MIC80 in assay [1] was found to be 4 µg/mL (≈ 12.4 µM); in assay [2], 16 µg/mL (≈ 49.5 µM); in assay [3] it was 0.25 µg/mL (≈ 0.773 µM); in assay [4], 1 µg/mL (≈ 3.09 µM); in assay [5], 1 µg/mL (≈ 3.09 µM); in [6], 0.5 µg/mL (≈ 1.55 µM). Further, the MIC80 in assay [7] was 2 µg/mL (≈ 6.19 µM); in assay [8], more than 64 µg/mL.

Turning to `COc1ccc(-c2nnc(SCCCN3CCN(CC(O)(Cn4cncn4)c4ccc(F)cc4F)CC3)o2)cc1` (stereo not given), the MIC80 in assay [1], in assay [2], in assay [3], in assay [4], in [5] and in assay [6] was 0.25 µg/mL (≈ 0.437 µM) in each case. Also, the values for the MIC80 in [7] and in assay [8] were 0.25 µg/mL (≈ 0.437 µM) and more than 64 µg/mL, respectively.

Take `COc1cccc(-c2nnc(SCCCN3CCN(CC(O)(Cn4cncn4)c4ccc(F)cc4F)CC3)o2)c1` (stereo not given): the MIC80 was determined as 0.25 µg/mL (≈ 0.437 µM) in assay [1]; 0.25 µg/mL (≈ 0.437 µM) in [2]; 0.25 µg/mL (≈ 0.437 µM) in assay [3]; 0.25 µg/mL (≈ 0.437 µM) in assay [4]; 0.0625 µg/mL (≈ 0.109 µM) in assay [5]; 0.25 µg/mL (≈ 0.437 µM) in assay [6]. The MIC80 in assay [7] is 0.25 µg/mL (≈ 0.437 µM); in assay [8] it was more than 64 µg/mL.

`OC(CN1CCN(CCCSc2nnc(-c3cccc(Cl)c3)o2)CC1)(Cn1cncn1)c1ccc(F)cc1F` (stereo not given): the MIC80 in assay [1] was determined as 0.0625 µg/mL (≈ 0.108 µM); in [2], 1 µg/mL (≈ 1.74 µM); in [3], 0.25 µg/mL (≈ 0.434 µM); in [4], 0.0039 µg/mL (≈ 0.00677 µM); in [5] it was 0.0625 µg/mL (≈ 0.108 µM); in assay [6] it was 0.0039 µg/mL (≈ 0.00677 µM). The MIC80 in assay [7] was 0.25 µg/mL (≈ 0.434 µM); in assay [8], more than 64 µg/mL. Further, the Ratio in [9] came out at 64; in assay [10], 16.

Consider `Cc1cccc(-c2nnc(SCCCN3CCN(CC(O)(Cn4cncn4)c4ccc(F)cc4F)CC3)o2)c1` (stereo not given), for which the MIC80 in assay [1] is 1 µg/mL (≈ 1.8 µM); in [2], 1 µg/mL (≈ 1.8 µM); in assay [3], 1 µg/mL (≈ 1.8 µM); in [4], 0.25 µg/mL (≈ 0.45 µM); in assay [5] it was 1 µg/mL (≈ 1.8 µM); in assay [6], 0.125 µg/mL (≈ 0.225 µM). Besides, the MIC80 in assay [7] was 4 µg/mL (≈ 7.2 µM); in [8], more than 64 µg/mL.

Consider `OC(Cn1cncn1)(Cn1cncn1)c1ccc(F)cc1F` [FLUCONAZOLE], for which the MIC80 is 1 µg/mL (≈ 3.27 µM) in [1]; 8 µg/mL (≈ 26.1 µM) in assay [2]; 1 µg/mL (≈ 3.27 µM) in [3]; 0.5 µg/mL (≈ 1.63 µM) in assay [4]; more than 64 µg/mL in assay [5]; 0.5 µg/mL (≈ 1.63 µM) in assay [6]. The MIC80 in assay [7] came out at 1 µg/mL (≈ 3.27 µM); in assay [8], 8 µg/mL (≈ 26.1 µM).

Regarding `O=[N+]([O-])c1ccc(-c2nnc(SCCCN3CCN(CC(O)(Cn4cncn4)c4ccc(F)cc4F)CC3)o2)cc1` (stereo not given), the MIC80 in assay [1] came to 0.25 µg/mL (≈ 0.426 µM); in assay [2], 1 µg/mL (≈ 1.7 µM); in assay [3], 0.125 µg/mL (≈ 0.213 µM); in assay [4] it was 0.125 µg/mL (≈ 0.213 µM); in assay [5] it was 1 µg/mL (≈ 1.7 µM); in [6] it was 0.25 µg/mL (≈ 0.426 µM). Further, the figures for the MIC80 in assay [7] and in assay [8] were 0.125 µg/mL (≈ 0.213 µM) and more than 64 µg/mL, respectively.

Regarding `CCC(C)n1ncn(-c2ccc(N3CCN(c4ccc(OCC5COC(Cn6cncn6)(c6ccc(Cl)cc6Cl)O5)cc4)CC3)cc2)c1=O` (stereo not given) [ITRACONAZOLE], the MIC80 worked out at 0.125 µg/mL (≈ 0.177 µM) in [1]; 1 µg/mL (≈ 1.42 µM) in assay [2]; 0.125 µg/mL (≈ 0.177 µM) in assay [3]; 0.25 µg/mL (≈ 0.354 µM) in assay [4]; 0.5 µg/mL (≈ 0.709 µM) in [5]; 0.25 µg/mL (≈ 0.354 µM) in [6]. In addition, the values for the MIC80 in [7] and in assay [8] were 0.125 µg/mL (≈ 0.177 µM) and 1 µg/mL (≈ 1.42 µM), respectively.
